The source of these data is ChEMBL document CHEMBL1141034, “Optimization of the in vitro and in vivo properties of a novel series of 2,4,5-trisubstituted imidazoles as potent cholecystokinin-2 (CCK2) antagonists” (J Med Chem, 2005).

In data set [1] the target is T1, Gastrin/cholecystokinin type B receptor (Canis lupus familiaris) (UniProt P30552).
T1 sequence (whole entry): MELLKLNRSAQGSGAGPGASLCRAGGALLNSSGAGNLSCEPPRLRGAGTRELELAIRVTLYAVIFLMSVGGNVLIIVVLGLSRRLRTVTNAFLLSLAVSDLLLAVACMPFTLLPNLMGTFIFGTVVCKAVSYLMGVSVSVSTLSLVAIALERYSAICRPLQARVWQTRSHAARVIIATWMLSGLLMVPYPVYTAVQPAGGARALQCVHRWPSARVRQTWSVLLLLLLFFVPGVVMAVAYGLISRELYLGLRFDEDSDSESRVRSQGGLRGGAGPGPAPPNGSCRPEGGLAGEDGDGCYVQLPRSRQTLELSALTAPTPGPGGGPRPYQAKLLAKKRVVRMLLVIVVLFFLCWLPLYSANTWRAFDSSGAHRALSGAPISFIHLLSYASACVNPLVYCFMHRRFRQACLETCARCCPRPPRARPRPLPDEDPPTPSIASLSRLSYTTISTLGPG
Kind of data set: Percent inhibition (i.v., 1.0 mg/Kg) against dog CCK2 receptor. The method in brief: (§1)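 Conscious dogs given a bolus iv or intraduodenally during pentagastrin-stimulated acid secretion. Result is the peak percentage inhibition of acid output in the first four collection periods (1 h) after dosing, ± SEM, with the number of replicates stated.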

The target of data set [2] is T2, Gastrin/cholecystokinin type B receptor (Canis lupus familiaris, UniProt P30552).
T2 sequence (P30552 whole entry): T1 sequence (whole entry)
Put plainly: Concentration required to inhibit the binding of [125I]-BH-CCK-8S radioligand to canine gastric mucosa CCK2 receptor. An outline of the steps:
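Canine gastric mucosa. Competition with [125I]BH-CCK-8S for CCK2 binding sites, reported as pIC50 ± SEM.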

A short description of data set [3]: Lipophilicity was measured in octanol/buffer (pH 7.4). The format is physicochemical. The method in brief: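 log D from partition between octanol and buffer at pH 7.4, given ± error.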
Data set [4] has as its target T3, Cholecystokinin receptor type A (Cavia porcellus, UniProt Q63931).
T3 sequence (Q63931 whole entry): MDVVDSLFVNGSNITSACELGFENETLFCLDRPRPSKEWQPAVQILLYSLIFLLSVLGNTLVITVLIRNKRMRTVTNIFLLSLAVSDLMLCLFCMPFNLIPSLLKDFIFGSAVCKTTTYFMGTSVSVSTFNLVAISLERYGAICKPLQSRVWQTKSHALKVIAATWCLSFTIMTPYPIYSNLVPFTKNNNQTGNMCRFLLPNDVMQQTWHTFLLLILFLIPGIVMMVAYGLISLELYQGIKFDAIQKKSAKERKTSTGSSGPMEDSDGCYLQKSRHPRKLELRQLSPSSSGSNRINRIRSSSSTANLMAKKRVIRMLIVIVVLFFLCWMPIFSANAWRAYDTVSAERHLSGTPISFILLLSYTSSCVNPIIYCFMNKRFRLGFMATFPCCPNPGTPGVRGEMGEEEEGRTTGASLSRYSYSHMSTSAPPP
Put plainly: Concentration required to inhibit the binding of 20 pM [125I]BH-CCK-8S radioligand to guinea pig pancreas CCK1 receptor. The method in brief: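 CCK1 sites on guinea pig pancreatic cells. Competition with 20 pM [125I]BH-CCK-8S, reported as pKI. At least three separate experiments give ± SEM. Where only two experiments were run, no error is given (approximate SEM 0.1 log units).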

Data set [5] has as its target T1, Gastrin/cholecystokinin type B receptor (Canis lupus familiaris). Put plainly: Percent inhibition (i.d., 10.0 mg/Kg) against dog CCK2 receptor. An outline of the steps: as §1

For `O=C(O)c1cccc(NC(=O)c2[nH]c(C3CCCCC3)nc2CCC23CC4CC(CC(C4)C2)C3)c1`, the inhibition (in general, the change of the read-out against control, counted positive when it falls) in data set [1] turned out to be 40%; in data set [5] it was 46%. Also, the IC50 (usually the concentration that inhibits the measured activity by half) in data set [2] was 29.5 nM. For the same compound, the logD (as a rule, lipophilicity at a set pH, counting ionised and neutral species) in data set [3] was found to be 4.12. For the same compound, affinity in data set [4] was put at a Ki of 575 nM.
